Measured values reported in ChEMBL document CHEMBL4823242, “Cytotoxic Naphthoquinone Analogues, Including Heterodimers, and Their Structure Elucidation Using LR-HSQMBC NMR Experiments” (J Nat Prod, 2021).

What was measured:
Type in all cases: functional, cell-based
[1] = tested on: MDA-MB-435; test: Cytotoxicity against human MDA-MB-435 cells after 72 hrs by Cell Titer-Blue cell viability assay; conditions: MDA-MB-435, 72 h
Summary of the method: (§1)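 Cells kept at 37 °C, 5% CO2 in RPMI 1640 with 10% FBS, penicillin 100 units/mL and streptomycin 100 μg/mL. Log-phase cells harvested by trypsin, washed twice, seeded at 5,000 per well and left overnight. DMSO-dissolved samples diluted and added, then 72 h at 37 °C. Viability read by CellTiter-Blue absorbance. IC50 is the concentration giving 50% growth relative to DMSO control.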

[2] = tested on: MDA-MB-231; test: Cytotoxicity against human MDA-MB-231 cells after 72 hrs by Cell Titer-Blue cell viability assay; conditions: MDA-MB-231, 72 h; summary of the method: as §1
[3] = tested on: OVCAR-3; test: Cytotoxicity against human OVCAR-3 cells after 72 hrs by Cell Titer-Blue cell viability assay; conditions: OVCAR-3, 72 h; summary of the method: as §1

CCc1c(OC)cc2c(c1O)C(=O)C(C(C)c1c(OC)cc3c(c1O)C(=O)C=C(OC)C3=O)=C(O)C2=O (racemic)
IC50 [1]: 15 µM
IC50 [2]: 17 µM
IC50 [3]: 18 µM

COC1=CC(=O)c2c(cc(OC)c(C(C)OC(C)=O)c2O)C1=O (racemic)
IC50 [1]: 0.7 µM
IC50 [2]: 6.2 µM
IC50 [3]: 0.9 µM

COC1=CC(=O)c2c(cc(OC)c(C)c2O)C1=O
IC50 [1]: 3.2 µM
IC50 [2]: 15 µM
IC50 [3]: 9.6 µM

COC1=CC(=O)c2c(cc(OC)c(C(C)C3=C(O)C(=O)c4cc(O)c(C(C)=O)c(O)c4C3=O)c2O)C1=O (racemic) [KIRSCHSTEININ]
IC50 [1]: 2.2 µM
IC50 [2]: 4.4 µM
IC50 [3]: 6.6 µM

CC(=O)O[C@H]1C(=O)[C@@]2(C)[C@H]([C@H](OC(=O)c3ccccc3)[C@]3(O)C[C@H](OC(=O)[C@H](O)[C@@H](NC(=O)c4ccccc4)c4ccccc4)C(C)=C1C3(C)C)[C@]1(OC(C)=O)CO[C@@H]1C[C@@H]2O [PACLITAXEL]
IC50 [2]: 0.0002 µM
IC50 [3]: 0.0051 µM

COC1=CC(=O)c2c(cc(OC)c(C(C)C3=C(O)C(=O)c4cc(OC)cc(O)c4C3=O)c2O)C1=O (racemic)
IC50 [1]: 3.6 µM
IC50 [2]: 20 µM
IC50 [3]: 17 µM

COC1=CC(=O)c2c(cc(OC)c(C(C)OC)c2O)C1=O (racemic)
IC50 [1]: 3.4 µM
IC50 [2]: 12 µM
IC50 [3]: 13 µM

COC1=CC(=O)c2c(cc(OC)c(C(C)O)c2O)C1=O (racemic)
IC50 [1]: 3 µM
IC50 [2]: 12 µM
IC50 [3]: 7.9 µM

CCc1c(OC)cc2c(c1O)C(=O)C[C@@H](OC)[C@H]2O
IC50 [1]: > 25 µM
IC50 [2]: > 25 µM
IC50 [3]: > 25 µM

CCc1c(OC)cc2c(c1O)C(=O)C=C(OC)C2=O
IC50 [1]: 2.1 µM
IC50 [2]: 7.8 µM
IC50 [3]: 7.3 µM
